Test results reported in ChEMBL document CHEMBL1140385, “Synthesis and antibacterial activity of 3-substituted-6-(3-ethyl-4-methylanilino)uracils” (J Med Chem, 2005).
In brackets after ≈: the same amount, converted by molar mass.

Key:
[1] = tested on: Enterococcus faecium; experiment: In vitro minimum inhibitory concentration against Enterococcus fecium upon incubation at 37 degree C for 16 to 24 hr by dissolving in DMSO (1%); assay type: functional
Summary of the method: (§1)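 Broth microdilution (modified NCCLS M7-A4). Enterococci grown to log phase in brain-heart infusion broth, seeded at (3-7) × 10⁵ CFU/mL. Compounds 2-fold diluted from DMSO stocks, 20 to 1.25 µg/mL, final 1% DMSO, in duplicate. Incubated 37 °C, 16-24 h, with shaking. OD600 read.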

[2] = tested on: Enterococcus faecium; experiment: In vitro minimum inhibitory concentration against Vancomycin resistant Enterococci faecium upon incubation at 37 degree C for 16 to 24 hr by dissolving in DMSO (1%); assay type: functional; summary of the method: as §1
[3] = tested on: Enterococcus faecalis; experiment: In vitro minimum inhibitory concentration against Enterococcus faecalis upon incubation at 37 degree C for 16 to 24 hr by dissolving in DMSO (1%); assay type: functional
Summary of the method: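 Log-phase E. faecalis was grown in brain-heart infusion broth and seeded at (3-7) × 10^5 CFU/mL. Duplicate 2-fold dilutions ran from 20 to 1.25 µg/mL, final 1% DMSO. After 16-24 h at 37 °C with shaking, OD600 was read.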

[4] = tested on: Staphylococcus aureus; experiment: In vitro minimum inhibitory concentration against Staphylococcus aureus (Smith) upon incubation at 37 degree C for 16 to 24 hr by dissolving in DMSO (1%); assay type: functional
[5] = tested on: Staphylococcus aureus; experiment: In vitro minimum inhibitory concentration against Methicillin-resistant Staphylococcus aureus upon incubation at 37 degree C for 16 to 24 hr by dissolving in DMSO (1%); assay type: functional
Summary of the method: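 Broth microdilution (modified NCCLS M7-A4). Staphylococci grown to log phase in Luria broth, seeded at (3-7) × 10⁵ CFU/mL. Compounds 2-fold diluted from DMSO stocks, 20 to 1.25 µg/mL, final 1% DMSO, in duplicate. Incubated 37 °C, 16-24 h, with shaking. OD600 read.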

[6] = tested on: Staphylococcus aureus; experiment: Serum effect on MIC against Staphylococcus aureus (Smith) as ratio of MIC value in presence and absence of 50% fetal calf serum; assay type: functional
Summary of the method: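 Broth microdilution MIC was repeated with 50% fetal calf serum added to the growth medium (LB for S. aureus, brain-heart infusion broth for E. faecalis). The inoculum was (3-7) × 10^5 CFU/mL in 1% DMSO, incubated at 37 °C for 16-24 h, and read by OD600. The serum effect is the MIC with serum relative to the MIC without serum.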

[7] = tested on: Staphylococcus aureus; experiment: In vitro minimum inhibitory concentration against Staphylococcus aureus upon incubation at 37 degree C for 16 to 24 hr by dissolving in DMSO (1%); assay type: functional
[8] = tested on: Bacillus subtilis; experiment: In vitro minimum inhibitory concentration against Bacillus subtilis upon incubation at 37 degree C for 16 to 24 h; assay type: functional
[9] = target: DNA polymerase III PolC-type (Bacillus subtilis (strain 168), UniProt P13267); experiment: Inhibitory concentration against Bacillus subtilis DNA polymerase IIIC using [3H]dTMP 250 pM (30 degree C for 10 min)
Summary of the method: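 Homogeneous recombinant B. subtilis pol IIIC, 0.025-0.06 units, acted on activated calf thymus DNA with Mg2+, DTT, glycerol, dATP, dCTP, dTTP and [3H]dTTP, without dGTP. Compounds were serially diluted from DMSO. Reactions ran 10 min at 30 °C, were stopped with TCA-pyrophosphate, and the filter-collected precipitate was scintillation counted. Apparent Ki was read directly from this truncated assay; average standard deviation ±44%.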

DNA polymerase III PolC-type, sequence (P13267 whole entry, the tested form may be a part): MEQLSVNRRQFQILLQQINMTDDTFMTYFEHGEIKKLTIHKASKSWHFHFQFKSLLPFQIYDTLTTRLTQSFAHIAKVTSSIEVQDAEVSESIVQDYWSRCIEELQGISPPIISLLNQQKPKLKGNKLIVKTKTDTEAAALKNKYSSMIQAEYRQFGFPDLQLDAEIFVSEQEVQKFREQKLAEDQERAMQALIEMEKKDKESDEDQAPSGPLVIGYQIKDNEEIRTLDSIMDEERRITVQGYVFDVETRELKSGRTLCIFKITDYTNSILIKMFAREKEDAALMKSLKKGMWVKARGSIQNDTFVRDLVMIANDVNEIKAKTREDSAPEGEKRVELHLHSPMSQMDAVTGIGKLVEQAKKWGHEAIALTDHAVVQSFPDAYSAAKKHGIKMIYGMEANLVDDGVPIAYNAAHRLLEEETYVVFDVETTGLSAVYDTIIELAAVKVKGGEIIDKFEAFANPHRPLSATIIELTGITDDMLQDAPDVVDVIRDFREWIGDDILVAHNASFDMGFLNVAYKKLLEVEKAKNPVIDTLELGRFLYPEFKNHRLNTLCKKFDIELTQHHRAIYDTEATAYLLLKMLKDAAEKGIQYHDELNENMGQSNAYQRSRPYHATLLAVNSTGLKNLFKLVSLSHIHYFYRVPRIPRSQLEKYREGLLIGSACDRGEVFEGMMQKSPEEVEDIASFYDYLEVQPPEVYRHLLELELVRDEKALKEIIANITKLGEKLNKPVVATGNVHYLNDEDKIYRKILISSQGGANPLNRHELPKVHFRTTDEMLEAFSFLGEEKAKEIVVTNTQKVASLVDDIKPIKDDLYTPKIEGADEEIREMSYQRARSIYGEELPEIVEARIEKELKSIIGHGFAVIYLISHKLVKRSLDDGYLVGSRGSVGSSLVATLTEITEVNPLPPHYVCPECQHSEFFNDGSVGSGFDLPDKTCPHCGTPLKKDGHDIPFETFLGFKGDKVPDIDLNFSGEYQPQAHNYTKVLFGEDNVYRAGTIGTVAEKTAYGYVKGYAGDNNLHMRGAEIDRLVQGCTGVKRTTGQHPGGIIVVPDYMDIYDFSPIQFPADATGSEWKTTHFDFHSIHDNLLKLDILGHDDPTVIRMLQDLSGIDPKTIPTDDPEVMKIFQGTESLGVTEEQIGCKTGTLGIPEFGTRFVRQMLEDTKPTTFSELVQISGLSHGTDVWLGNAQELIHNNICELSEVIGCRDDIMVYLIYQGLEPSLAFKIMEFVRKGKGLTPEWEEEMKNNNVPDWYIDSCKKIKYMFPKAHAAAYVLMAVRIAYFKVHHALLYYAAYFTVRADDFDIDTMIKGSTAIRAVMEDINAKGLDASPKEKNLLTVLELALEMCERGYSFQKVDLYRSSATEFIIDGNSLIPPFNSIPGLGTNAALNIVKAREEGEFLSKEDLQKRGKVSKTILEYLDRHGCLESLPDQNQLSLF

SMILES	MIC [1]	MIC [2]	MIC [3]	MIC [4]	MIC [5]	MIC+/MIC- [6]	MIC [7]	MIC [8]	Ki [9]
CCc1cc(Nc2cc(=O)n(CCCCNC(=O)CCl)c(=O)[nH]2)ccc1C	10 µg/mL (≈ 25.5 µM)	5 µg/mL (≈ 12.7 µM)	5 µg/mL (≈ 12.7 µM)	5 µg/mL (≈ 12.7 µM)	10 µg/mL (≈ 25.5 µM)	–	–	–	–
CCc1cc(Nc2cc(=O)n(C/C=C/CO)c(=O)[nH]2)ccc1C	2.5 µg/mL (≈ 7.93 µM)	2.5 µg/mL (≈ 7.93 µM)	5 µg/mL (≈ 15.9 µM)	5 µg/mL (≈ 15.9 µM)	5 µg/mL (≈ 15.9 µM)	4.8	10 µg/mL (≈ 31.7 µM)	1.25 µg/mL (≈ 3.96 µM)	–
CCc1cc(Nc2cc(=O)n(CCCCCN3CC=C(c4ccc(F)cc4)CC3)c(=O)[nH]2)ccc1C	7.5 µg/mL (≈ 15.3 µM)	5 µg/mL (≈ 10.2 µM)	7.5 µg/mL (≈ 15.3 µM)	7.5 µg/mL (≈ 15.3 µM)	7.5 µg/mL (≈ 15.3 µM)	–	10 µg/mL (≈ 20.4 µM)	–	–
CCc1cc(Nc2cc(=O)n(CCCCNC(=O)C3CC3)c(=O)[nH]2)ccc1C	–	5 µg/mL (≈ 13 µM)	5 µg/mL (≈ 13 µM)	5 µg/mL (≈ 13 µM)	20 µg/mL (≈ 52 µM)	14.9	–	–	–
CCc1cc(Nc2cc(=O)n(CCN3CCN(C(=O)c4ccccc4)CC3)c(=O)[nH]2)ccc1C	5 µg/mL (≈ 10.8 µM)	5 µg/mL (≈ 10.8 µM)	10 µg/mL (≈ 21.7 µM)	10 µg/mL (≈ 21.7 µM)	10 µg/mL (≈ 21.7 µM)	–	–	–	–
CCc1cc(Nc2cc(=O)n(CCCCOC(C)=O)c(=O)[nH]2)ccc1C	5 µg/mL (≈ 13.9 µM)	5 µg/mL (≈ 13.9 µM)	5 µg/mL (≈ 13.9 µM)	–	5 µg/mL (≈ 13.9 µM)	–	–	–	–
CCc1cc(Nc2cc(=O)n(CCCC(O)CO)c(=O)[nH]2)ccc1C (centres undefined)	20 µg/mL (≈ 57.6 µM)	10 µg/mL (≈ 28.8 µM)	20 µg/mL (≈ 57.6 µM)	20 µg/mL (≈ 57.6 µM)	> 20 µg/mL	–	–	–	–
CCc1cc(Nc2cc(=O)n(CCCC(=O)O)c(=O)[nH]2)ccc1C	20 µg/mL (≈ 60.4 µM)	20 µg/mL (≈ 60.4 µM)	> 20 µg/mL	–	> 20 µg/mL	–	20 µg/mL (≈ 60.4 µM)	–	–
CCc1cc(Nc2cc(=O)n(CCCCNS(=O)(=O)c3cccs3)c(=O)[nH]2)ccc1C	2.5 µg/mL (≈ 5.4 µM)	5 µg/mL (≈ 10.8 µM)	5 µg/mL (≈ 10.8 µM)	–	–	13.7	> 20 µg/mL	–	–
CCc1cc(Nc2cc(=O)n(CCCCN)c(=O)[nH]2)ccc1C.Cl	> 20 µg/mL	–	> 20 µg/mL	10 µg/mL	> 20 µg/mL	–	20 µg/mL	20 µg/mL	–
CCc1cc(Nc2cc(=O)n(CCCCCCCCCO)c(=O)[nH]2)ccc1C	2.5 µg/mL (≈ 6.45 µM)	2.5 µg/mL (≈ 6.45 µM)	2.5 µg/mL (≈ 6.45 µM)	2.5 µg/mL (≈ 6.45 µM)	20 µg/mL (≈ 51.6 µM)	>32	20 µg/mL (≈ 51.6 µM)	< 1.25 µg/mL	87 nM
CCc1cc(Nc2cc(=O)n(CCCCOC(=O)N3CCOCC3)c(=O)[nH]2)ccc1C	5 µg/mL (≈ 11.6 µM)	5 µg/mL (≈ 11.6 µM)	5 µg/mL (≈ 11.6 µM)	5 µg/mL (≈ 11.6 µM)	10 µg/mL (≈ 23.2 µM)	–	–	–	–
CCc1cc(Nc2cc(=O)n(CCCCCN)c(=O)[nH]2)ccc1C.Cl	20 µg/mL	> 20 µg/mL	> 20 µg/mL	10 µg/mL	10 µg/mL	–	5 µg/mL	< 1.25 µg/mL	185 nM
CCc1cc(Nc2cc(=O)n(CCCO)c(=O)[nH]2)ccc1C	2.5 µg/mL (≈ 8.24 µM)	2.5 µg/mL (≈ 8.24 µM)	5 µg/mL (≈ 16.5 µM)	5 µg/mL (≈ 16.5 µM)	5 µg/mL (≈ 16.5 µM)	5.6	2.5 µg/mL (≈ 8.24 µM)	< 1.25 µg/mL	130 nM
CCc1cc(Nc2cc(=O)n(CCOC)c(=O)[nH]2)ccc1C	2.5 µg/mL (≈ 8.24 µM)	2.5 µg/mL (≈ 8.24 µM)	5 µg/mL (≈ 16.5 µM)	2.5 µg/mL (≈ 8.24 µM)	5 µg/mL (≈ 16.5 µM)	6.9	2.5 µg/mL (≈ 8.24 µM)	< 1.25 µg/mL	127 nM
CCc1cc(Nc2cc(=O)n(CCO)c(=O)[nH]2)ccc1C	5 µg/mL (≈ 17.3 µM)	5 µg/mL (≈ 17.3 µM)	10 µg/mL (≈ 34.6 µM)	5 µg/mL (≈ 17.3 µM)	10 µg/mL (≈ 34.6 µM)	–	5 µg/mL (≈ 17.3 µM)	< 1.25 µg/mL	–
CCc1cc(Nc2cc(=O)n(CCCOC)c(=O)[nH]2)ccc1C	2.5 µg/mL (≈ 7.88 µM)	2.5 µg/mL (≈ 7.88 µM)	5 µg/mL (≈ 15.8 µM)	2.5 µg/mL (≈ 7.88 µM)	2.5 µg/mL (≈ 7.88 µM)	4.9	2.5 µg/mL (≈ 7.88 µM)	< 1.25 µg/mL	120 nM
CCc1cc(Nc2cc(=O)n(CCCCOC)c(=O)[nH]2)ccc1C	2.5 µg/mL (≈ 7.54 µM)	2.5 µg/mL (≈ 7.54 µM)	5 µg/mL (≈ 15.1 µM)	5 µg/mL (≈ 15.1 µM)	5 µg/mL (≈ 15.1 µM)	7.4	5 µg/mL (≈ 15.1 µM)	< 1.25 µg/mL	–
O=C(O)c1cn(C2CC2)c2cc(N3CCNCC3)c(F)cc2c1=O [CIPROFLOXACIN]	5 µg/mL (≈ 15.1 µM)	20 µg/mL (≈ 60.4 µM)	–	0.078 µg/mL (≈ 0.235 µM)	> 20 µg/mL	–	0.156 µg/mL (≈ 0.471 µM)	0.078 µg/mL (≈ 0.235 µM)	–
